ChEMBL document CHEMBL4732237, “Discovery of 4-alkoxy-2-aryl-6,7-dimethoxyquinolines as a new class of topoisomerase I inhibitors endowed with potent in vitro anticancer activity” (2021)

Columns and labels:
[1] = test system: KM12; assay: Growth inhibition of human KM12 cells incubated for 48 hrs by sulforhodamine B assay; type: functional
Outline: (§1)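 NCI five-dose screen covering 0.01–100 µM, prepared as 10-fold or ½-log dilutions from DMSO stock. Cells in RPMI 1640 with 5% FBS were exposed for 48 h at 37 °C after 24 h preincubation. Adherent cells were fixed with TCA (final 10%) and suspension cells were settled before fixing. Stain was SRB, read at 515 nm. GI50 = 50% reduction in net protein increase versus control, with Tz taken at drug addition.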

[2] = test system: SK-MEL-28; assay: Growth inhibition of human SK-MEL-28 cells incubated for 48 hrs by sulforhodamine B assay; type: functional
Outline: (§2)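 NCI five-dose screen (0.01–100 µM; five concentrations plus control). Cells grown in RPMI 1640/5% FBS/2 mM L-glutamine and preincubated 24 h, with time-zero plates TCA-fixed. Drug exposure 48 h at 37 °C, followed by SRB protein staining and reading at 515 nm. GI50 is the concentration at [(Ti-Tz)/(C-Tz)]×100 = 50.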

[3] = test system: CCRF-CEM; assay: Growth inhibition of human CCRF-CEM cells incubated for 48 hrs by sulforhodamine B assay; type: functional; outline: as §1
[4] = test system: HL-60(TB); assay: Growth inhibition of human HL-60(TB) cells incubated for 48 hrs by sulforhodamine B assay; type: functional
Outline: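 NCI-60 five-dose screen. Cells in RPMI 1640 with 5% FBS and 2 mM L-glutamine were plated at 5000–40,000 cells/well and preincubated 24 h at 37 °C, 5% CO2. Drugs in DMSO were given at five serial 10-fold or ½-log dilutions for 48 h. Adherent cells fixed with 10% TCA (final); suspension cells fixed after settling. SRB stained; A515. GI50 from [(Ti-Tz)/(C-Tz)]x100 = 50.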

[5] = test system: UO-31; assay: Growth inhibition of human UO-31 cells incubated for 48 hrs by sulforhodamine B assay; type: functional
Outline: (§3)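 NCI five-dose assay, with drug stocks in DMSO diluted in medium to five concentrations (10-fold or ½-log series). Cells in RPMI 1640/5% FBS were pre-incubated 24 h, and time-zero plates were TCA-fixed at drug addition. After 48 h at 37 °C, cells were TCA-fixed, SRB-stained and read at 515 nm. GI50 is from [(Ti-Tz)/(C-Tz)]×100 = 50, TGI from Ti = Tz, and LC50 from [(Ti-Tz)/Tz]×100 = -50.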

[6] = test system: NCI-H226; assay: Growth inhibition of human NCI-H226 cells incubated for 48 hrs by sulforhodamine B assay; type: functional; outline: as §2
[7] = test system: NCI-H322M; assay: Growth inhibition of human NCI-H322M cells incubated for 48 hrs by sulforhodamine B assay; type: functional; outline: as §2
[8] = test system: HCT-15; assay: Growth inhibition of human HCT-15 cells incubated for 48 hrs by sulforhodamine B assay; type: functional; outline: as §1
[9] = target: T1, DNA topoisomerase 1 (Homo sapiens) (UniProt P11387); assay: Inhibition of recombinant human TOPO1 assessed as TOP1-DNA cleavage complexes at 1 uM using 3'-[32-P]-117 labeled bp DNA as substrate incubated for 30 mins by SDS-PAGE analysis relative to control
T1 sequence (whole entry): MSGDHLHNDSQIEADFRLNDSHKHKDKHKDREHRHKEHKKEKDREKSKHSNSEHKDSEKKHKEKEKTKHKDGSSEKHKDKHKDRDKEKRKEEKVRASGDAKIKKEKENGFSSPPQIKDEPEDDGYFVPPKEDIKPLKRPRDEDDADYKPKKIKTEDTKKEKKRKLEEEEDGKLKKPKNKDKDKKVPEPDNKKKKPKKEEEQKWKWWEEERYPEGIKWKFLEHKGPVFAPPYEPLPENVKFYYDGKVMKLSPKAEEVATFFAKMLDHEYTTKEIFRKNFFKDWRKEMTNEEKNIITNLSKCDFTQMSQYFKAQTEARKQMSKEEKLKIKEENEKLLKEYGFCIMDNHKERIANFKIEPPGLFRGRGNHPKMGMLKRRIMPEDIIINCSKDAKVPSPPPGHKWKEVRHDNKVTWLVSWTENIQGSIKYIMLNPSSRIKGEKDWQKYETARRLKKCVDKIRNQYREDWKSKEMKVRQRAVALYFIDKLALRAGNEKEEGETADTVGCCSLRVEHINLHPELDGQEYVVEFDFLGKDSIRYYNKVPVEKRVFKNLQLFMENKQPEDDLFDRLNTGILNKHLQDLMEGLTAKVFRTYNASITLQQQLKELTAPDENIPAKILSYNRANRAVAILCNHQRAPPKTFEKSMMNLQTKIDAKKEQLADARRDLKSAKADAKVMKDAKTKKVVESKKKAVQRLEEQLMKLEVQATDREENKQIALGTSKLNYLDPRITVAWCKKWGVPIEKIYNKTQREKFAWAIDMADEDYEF

[10] = test system: HOP-92; assay: Growth inhibition of human HOP-92 cells incubated for 48 hrs by sulforhodamine B assay; type: functional; outline: as §1
[11] = test system: SF-268; assay: Growth inhibition of human SF-268 cells incubated for 48 hrs by sulforhodamine B assay; type: functional; outline: as §2
[12] = test system: MOLT-4; assay: Growth inhibition of human MOLT-4 cells incubated for 48 hrs by sulforhodamine B assay; type: functional; outline: as §2
[13] = test system: BT-549; assay: Growth inhibition of human BT-549 cells incubated for 48 hrs by sulforhodamine B assay; type: functional; outline: as §1
[14] = test system: SF-539; assay: Growth inhibition of human SF-539 cells incubated for 48 hrs by sulforhodamine B assay; type: functional; outline: as §2
[15] = test system: Hs-578T; assay: Growth inhibition of human HS-578T cells incubated for 48 hrs by sulforhodamine B assay; type: functional; outline: as §1
[16] = test system: LOX IMVI; assay: Growth inhibition of human LOX IMVI cells incubated for 48 hrs by sulforhodamine B assay; type: functional; outline: as §1
[17] = test system: HCT-29; assay: Growth inhibition of human […] cells incubated for 48 hrs by sulforhodamine B assay; type: functional; outline: as §1
[18] = test system: RXF 393; assay: Growth inhibition of human RXF 393 cells incubated for 48 hrs by sulforhodamine B assay; type: functional; outline: as §2
[19] = test system: MCF7; assay: Growth inhibition of human MCF7 cells incubated for 48 hrs by sulforhodamine B assay; type: functional; outline: as §1
[20] = test system: IGROV-1; assay: Growth inhibition of human IGROV-1 cells incubated for 48 hrs by sulforhodamine B assay; type: functional; outline: as §1
[21] = test system: SK-OV-3; assay: Growth inhibition of human SK-OV-3 cells incubated for 48 hrs by sulforhodamine B assay; type: functional; outline: as §2
[22] = test system: SK-MEL-5; assay: Growth inhibition of human SK-MEL-5 cells incubated for 48 hrs by sulforhodamine B assay; type: functional; outline: as §2
[23] = test system: UACC-62; assay: Growth inhibition of human UACC-62 cells incubated for 48 hrs by sulforhodamine B assay; type: functional; outline: as §3
[24] = test system: UACC-257; assay: Growth inhibition of human UACC-257 cells incubated for 48 hrs by sulforhodamine B assay; type: functional; outline: as §3
[25] = test system: SN12C; assay: Growth inhibition of human SN12C cells incubated for 48 hrs by sulforhodamine B assay; type: functional; outline: as §2
[26] = test system: OVCAR-3; assay: Growth inhibition of human OVCAR-3 cells incubated for 48 hrs by sulforhodamine B assay; type: functional; outline: as §2
[27] = test system: DU-145; assay: Growth inhibition of human DU-145 cells incubated for 48 hrs by sulforhodamine B assay; type: functional; outline: as §1
[28] = test system: 786-0; assay: Growth inhibition of human 786-0 cells incubated for 48 hrs by sulforhodamine B assay; type: functional; outline: as §1

SMILES | GI50 [1] [µM] | GI50 [2] [µM] | GI50 [3] [µM] | GI50 [5] [µM] | GI50 [6] [µM] | GI50 [7] [µM] | GI50 [8] [µM] | inhibition [9] [%] | GI50 [10] [µM] | GI50 [12] [µM] | GI50 [13] [µM] | GI50 [15] [µM] | GI50 [16] [µM] | TGI [16] [µM] | GI50 [17] [µM] | GI50 [18] [µM] | GI50 [19] [µM] | GI50 [20] [µM] | GI50 [22] [µM] | GI50 [23] [µM] | further results
COc1cc2nc(-c3ccc(C(F)(F)F)cc3)cc(OCCCN3CCCCC3)c2cc1OC | 2.92 | 1.26 | 1.83 | 2 | 0.37 | 8.7 | 0.399 | 20 | 0.678 | 1.7 | 1.48 | 2.15 | 0.162 | 0.355 | 0.415 | 1.09 | 1.16 | 0.651 | 0.325 | 1.82 | GI50 [4]: 2.91 µM; GI50 [11]: 3.76 µM; GI50 [14]: 2.08 µM; GI50 [21]: 2.3 µM; TGI [22]: 1.2 µM; GI50 [24]: 1.7 µM; GI50 [25]: 0.668 µM; GI50 [26]: 2.44 µM; GI50 [27]: 1.84 µM; GI50 [28]: 2.17 µM
COc1cc2nc(-c3ccc(Cl)cc3)cc(OCCCN3CCCC3)c2cc1OC | 2.46 | 1.48 | 2.14 | 1.72 | 0.898 | 3.36 | 0.567 | 20 | 0.85 | 1.5 | 1.77 | 1.89 | 0.191 | 0.446 | 0.454 | 1.17 | 1.33 | 0.881 | 0.961 | 2.03 | GI50 [4]: 2.72 µM; GI50 [11]: 2.53 µM; GI50 [14]: 2.44 µM; GI50 [21]: 2.42 µM; GI50 [24]: 1.96 µM; GI50 [25]: 0.914 µM; GI50 [26]: 2.71 µM; GI50 [27]: 2.15 µM; GI50 [28]: 2.78 µM
COc1cc2nc(-c3ccc(Cl)cc3)cc(OCCCN3CCOCC3)c2cc1OC | 3.87 | 1.52 | 3.35 | 1.78 | 0.997 | > 100 | 0.754 | 50 | 1.36 | 2.85 | 2.59 | 2.4 | 0.217 | 0.592 | 0.61 | 1.12 | 2.49 | 0.99 | 0.832 | 2.26 | GI50 [14]: 2.99 µM; GI50 [21]: 3 µM; GI50 [24]: 1.92 µM; GI50 [25]: 1.3 µM; GI50 [28]: 1.94 µM
COc1cc2nc(-c3ccc(C(F)(F)F)cc3)cc(OCCCN3CCOCC3)c2cc1OC | 3.42 | 1.44 | 2.79 | 1.77 | 0.406 | 10.5 | 0.52 | 50 | 1 | 2.51 | 5 | 2.25 | 0.141 | 0.324 | 0.54 | 0.706 | 1.55 | 0.83 | 0.288 | 0.628 | GI50 [4]: 9.58 µM; GI50 [11]: 5.7 µM; GI50 [21]: 5.04 µM; GI50 [24]: 1.67 µM; GI50 [25]: 0.675 µM; GI50 [26]: 3.73 µM; GI50 [27]: 10.1 µM; GI50 [28]: 1.76 µM
COc1cc2nc(-c3ccc(C(F)(F)F)cc3)cc(OCCCN3CCC(O)CC3)c2cc1OC | 6.87 | 2.38 | 3.26 | 2.71 | 1.59 | 10.2 | 0.667 | 0 | 1.68 | 3.27 | 6.59 | 3.75 | 0.19 | 0.447 | 0.486 | 1.34 | 2.57 | 0.9 | 1.43 | 2.61 | GI50 [4]: 13.9 µM; GI50 [11]: 5.76 µM; GI50 [14]: 5.75 µM; GI50 [21]: 10.6 µM; GI50 [24]: 2.28 µM; GI50 [25]: 1.44 µM; GI50 [26]: 6.1 µM; GI50 [27]: 4.96 µM; GI50 [28]: 4.72 µM
COc1cc2nc(-c3ccc(Cl)cc3)cc(OCCCN3CCCCC3)c2cc1OC | 3.07 | 1.45 | 2.79 | 1.87 | 1.12 | 4.42 | 0.604 | 20 | 1.02 | 2.04 | 1.43 | 2.11 | 0.189 | 0.435 | 0.492 | 1.08 | 1.56 | 0.838 | 1.1 | 1.94 | GI50 [11]: 3.2 µM; GI50 [14]: 2.57 µM; GI50 [24]: 1.92 µM; GI50 [25]: 0.946 µM; GI50 [26]: 3.23 µM; GI50 [27]: 2.54 µM; GI50 [28]: 2.62 µM
COc1cc2nc(-c3ccc(Cl)cc3)cc(OCCCN3CCC(O)CC3)c2cc1OC | 3.13 | 1.49 | 2.65 | 1.72 | 1.39 | 3.22 | 0.763 | 20 | 1.25 | 1.8 | 2.79 | 1.91 | 0.227 | 0.589 | 0.7 | 1.22 | 1.6 | 0.923 | 1.27 | 1.9 | GI50 [4]: 4.27 µM; GI50 [11]: 3.36 µM; GI50 [14]: 2.28 µM; GI50 [21]: 3.17 µM; GI50 [24]: 2.06 µM; GI50 [25]: 1.26 µM; GI50 [26]: 3.24 µM; GI50 [27]: 2.78 µM; GI50 [28]: 3.31 µM
